Assay results gathered from unrelated publications.
Compare with care: the assays were run in different laboratories.
Target: Tyrosine-protein kinase Fer (FER, Homo sapiens, UniProt P16591)

`COc1cc2ncnc(Nc3ccc(Oc4ccccc4)c(C)c3C)c2cc1OC` has an inhibition of 18% (enzyme activity, inhibitor; 1 µM).
For `Cc1ccc(NC(=O)c2ccc(CN3CCN(C)CC3)cc2)cc1Nc1nc(-c2cccnc2)cs1`, the remaining signal was 97.6% (cell-free assay; 0.5 µM).
For `CO[C@@H](C)c1c(Nc2ccc([C@H](N(C)C(=O)C3CCS(=O)(=O)CC3)C(F)(F)F)cc2)cnc2cc(Cl)nn12`, the remaining binding was 88% (cell-free assay, competition with immobilised ligand; 1 µM).
`CNC(=O)c1cc(Oc2ccc(NC(=O)Nc3ccc(Cl)c(C(F)(F)F)c3)cc2)ccn1` gave an inhibition of -30% (enzyme activity, inhibitor; 10 µM).
With `C[C@@H](c1cccc(C#N)c1)n1cc(Cl)cc(C(N)=O)c1=N` the remaining binding was 100% (cell-free assay, competition with immobilised ligand; 1 µM).
With `Cc1cnc(NC2CCOCC2)nc1-n1cnc(C(=O)NC(CN)c2cc(F)cc(Cl)c2)c1` (stereo not shown) the remaining activity was 104% (enzyme activity, inhibitor, radiometric; 1 µM).
With `C[C@@H]1CN(c2cc(-c3n[nH]c4ccc(OC5(C)CC5)cc34)ncn2)C[C@H](C)O1` the remaining binding was 86% (cell-free assay, competition with immobilised ligand; 0.1 µM).
For `Cc1cc(NC(=O)c2cccc3cc(-c4cccc5[nH]nc(N)c45)ccc23)ccc1F`, the activity vs control was 106% (enzyme activity, inhibitor; 0.1 µM).
For `CCN1CCN(Cc2ccc(NC(=O)c3ccc(C)c(/C=C/c4cnc5[nH]ccc5c4OC)c3)cc2C(F)(F)F)CC1`, the inhibition was -10.4% (target engagement in cells, inhibitor, chemoproteomics; A-375; 50 nM).
`C[C@@H]1CCN(C(=O)CC#N)C[C@@H]1N(C)c1ncnc2[nH]ccc12` gave a remaining signal of 104% (cell-free assay; 0.5 µM).
For `Cc1ccc(Nc2nccc(N(C)c3ccc4c(C)n(C)nc4c3)n2)cc1S(N)(=O)=O`, the inhibition was -24% (enzyme activity, inhibitor; 0.3 µM).
With `O=C1NC(=O)c2cc(Nc3ccc(F)cc3)c(Nc3ccc(F)cc3)cc21` the remaining signal was 96.4% (cell-free assay; 0.5 µM).
`CCOCCn1cc(C(=O)Nc2ccc(-n3nc(-c4cccnc4)cc3C(F)(F)F)cn2)ccc1=O` has a remaining binding of 100% (cell-free assay, competition with immobilised ligand; 1 µM).
For `CC(C)(O)[C@H]1CC[C@H](Nc2ccc3ncc(-c4cccc(C(F)(F)F)c4)n3n2)CC1`, the remaining activity was 77.1% (enzyme activity, inhibitor; 1 µM).
For `O=C(N1CCS(=O)(=O)CC1)N1C[C@H](c2ccc(OC(F)(F)F)cc2)C[C@H](c2nc(C3CC3)no2)C1`, the remaining binding was 100% (cell-free assay, competition with immobilised ligand; 1 µM).
With `CC(C)(C)c1nc(-c2cccc(NS(=O)(=O)c3c(F)cccc3F)c2F)c(-c2ccnc(N)n2)s1` the remaining activity was 94% (enzyme activity, inhibitor, radiometric; 1 µM).
`CCN(CC)CCNC(=O)c1c(C)[nH]c(/C=C2\C(=O)Nc3ccc(F)cc32)c1C` has an inhibition of 55% (enzyme activity, inhibitor; 10 µM).
The remaining activity of `CCN(CC)c1ccc(C2=NNC(=O)CC2C)cc1[N+](=O)[O-]` (stereo not shown) is reported as 119% (enzyme activity, inhibitor; 10 µM).
The remaining activity of `COc1cc2nccc(Oc3ccc(NC(=S)NC(=O)c4ccccc4C)cc3)c2cc1OC` is reported as 58.2% (enzyme activity, inhibitor; 0.5 µM).
`CNc1cccc2cc(C(=O)Nc3ccc(C(=O)O)cc3)c(=O)[nH]c12` has an inhibition of 1.6% (enzyme activity, inhibitor; 10 µM).
`O=C1Nc2ccc(Cl)cc2C1=Cc1cc(Cl)c(O)c(Cl)c1` has a remaining signal of 92.1% (cell-free assay; 0.5 µM).
The remaining binding of `C[C@H](c1ccc(F)cc1)N(Cc1cccc(C(=O)O)c1)C(=O)c1cnc2ccccc2c1` is reported as 100% (cell-free assay, competition with immobilised ligand; 1 µM).
`CCCS(=O)(=O)Nc1ccc(F)c(C(=O)c2c[nH]c3ncc(-c4ccc(Cl)cc4)cc23)c1F` has an inhibition of less than 10% (enzyme activity, inhibitor; 1 µM).
The remaining binding of `Cc1c[nH]c2nccc(Oc3c(F)cc(Nc4cc(Cl)nc(N)n4)cc3F)c12` is reported as 100% (cell-free assay, competition with immobilised ligand; 0.1 µM).
`COc1cc(Cl)c(C(=O)N[C@@H](CN[C@H]2CC[C@@H](N)CC2)Cc2ccc(C#N)cc2)cc1-c1ccc(CN[C@H](C)c2ccc(C)cc2)o1` gave a remaining activity of 96% (enzyme activity, inhibitor; 1 µM).
`CN(C)C(=O)Cn1cc(-c2nc(C3(c4ccc(-c5cnc(N)nc5)cc4)CC3)no2)cn1` gave a remaining binding of 79% (cell-free assay, competition with immobilised ligand; 1 µM).
For `CC/C(=N\NC(=O)NCc1cccc(O)c1)c1ccc(O)c(C)c1O`, the inhibition was -2.3% (enzyme activity, inhibitor; 0.1 µM).
For `O=c1c2ccccc2[nH]c(=S)n1CCN1CCC(=C(c2ccc(F)cc2)c2ccc(F)cc2)CC1`, the remaining activity was 95.2% (enzyme activity, inhibitor; 0.5 µM).
With `CCCOc1ccc(OC)c(F)c1C(=O)c1ccc(C(=O)N[C@@H]2CNC[C@H]2NC(=O)c2ccc3[nH]ncc3c2)cc1` the remaining activity was 105% (enzyme activity, inhibitor; 10 µM).
`O=C(Nc1cnn(-c2csc(C(=O)NC3COC3)c2)c1)Nc1c(F)cccc1Cl` has a remaining activity of 89.8% (enzyme activity, inhibitor; 5 µM).
`C[S+]([O-])c1ccc(-c2nc(-c3ccncc3)c(-c3ccc(F)cc3)[nH]2)cc1` (stereo not shown) gave a remaining signal of 95% (cell-free assay; 0.5 µM).
